From publication PMC2914325 (Nanomedicine (London, England), 2010)

Columns and labels:
[1] = Absorption and fluorescence spectroscopy, quantum yield, TCSPC lifetime, TRES; format: physicochemical; details: for λem: 720 nm excitation; for τ (fluorescence lifetime): TCSPC, 773 nm excitation, 820 nm detection; for Φ (quantum yield): relative to ICG in DMSO
[2] = Aggregation / stability of probes in solvents; format: physicochemical
[3] = test system: subcutaneous 4T1luc tumors; experiment: Whole-body planar fluorescence reflectance imaging; format: in vivo, mouse (male NCR nude); details: 24 hours post-injection, i.v., subcutaneous 4T1luc tumor
How it was run: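 Tumours were 2×10^5 4T1luc cells s.c. in the right shoulder; n=3. Mice received i.v. 100 μl small-molecule probe (20 μM, 20% DMSO/water) or 150 μL nanoparticles. Planar NIR reflectance images (755±35 nm excitation, 830 nm emission, 60 s) were taken at 1, 4 and 24 h, with white-light/X-ray reference. Organs were then imaged ex vivo. ROI mean intensities were compared by Student's t-test (α = 0.05).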

[4] = test system: intradermal 4T1luc tumors in mouse ears; experiment: High resolution noninvasive NIR imaging of intradermal ear tumors; format: in vivo, mouse (female balb/c); details: post-injection
How it was run: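 4T1luc cells (1×10^4) were implanted intradermally in each ear; n=3. From day 3, isoflurane-anaesthetised mice had glycerin-coated ears imaged at 800 nm (0.02 mm/pixel). Nanoparticles (0.10 mL, 4×10^13 particles/mL) or small-molecule probe (0.02 mL, 20 μM, 20% DMSO/water) were given i.v. by tail vein. Imaging was pre-, immediately post-, 4 h and 24 h post-injection, repeated days 8 and 15. Background-subtracted tumour ROI intensity was normalised to injected dose from vessel ROIs.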

[5] = 20% DMSO/water, room temperature

ε × 10^-3 ([1]; DMSO, room temperature) [M^-1 cm^-1]	λabs ([1]; DMSO, room temperature) [nm]	λem ([1]; DMSO, room temperature) [nm]	τ (fluorescence lifetime) ([1]; DMSO) [ns]	Φ (quantum yield) ([1]; DMSO)	aggregation ([2]; aqueous solutions)	Molecule	In vivo tumor contrast [3]	λabs [1, 5] [nm]	λem [1, 5] [nm]	τ (fluorescence lifetime) ([1]; 20% DMSO/water) [ns]	Φ (quantum yield) ([1]; 20% DMSO/water)	stability in solvent ([2]; 20% DMSO/water)	time of peak tumor-to-normal contrast [4] [h]
224	790	817	0.97	0.12	form non-emissive aggregates	CC1(C)C(/C=C/C=C/C=C/C=C2/N(CCC(=O)O)c3ccc4ccccc4c3C2(C)C)=[N+](CCC(=O)[O-])c2ccc3ccccc3c21 [cypate]	–	–	–	–	–	–	–
–	–	–	–	–	–	cypate-cRGDfK	1.32 +/- 0.13	790	804	0.24	0.036	stable	4
